Source: ChEMBL document CHEMBL1833924, “HLE-inhibitory alkaloids with a polyketide skeleton from the marine-derived fungus Coniothyrium cereale” (J Nat Prod, 2011)
pIC50: −log10 of the molar value. Activity calls are given as the source filed them. The calls are words filed in the database; no cut-off is given here.

Experiments:
Neutrophil elastase = biological target: T1, Neutrophil elastase (Homo sapiens, UniProt P08246); experiment: Inhibition of human leukocyte elastase using MeOSuc-Ala-Ala-Pro-Val-para-nitroanilide chromogenic substrate after 10 mins spectrophotometrically
T1 sequence (P08246 whole entry): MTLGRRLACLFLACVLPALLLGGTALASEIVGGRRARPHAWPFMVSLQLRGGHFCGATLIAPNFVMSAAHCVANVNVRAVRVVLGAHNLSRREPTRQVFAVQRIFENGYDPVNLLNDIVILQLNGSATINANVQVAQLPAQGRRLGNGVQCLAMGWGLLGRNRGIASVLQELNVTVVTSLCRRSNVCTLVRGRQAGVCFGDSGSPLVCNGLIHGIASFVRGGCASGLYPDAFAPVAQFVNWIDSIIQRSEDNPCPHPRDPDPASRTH
Outline: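 Human leukocyte elastase enzyme inhibition assay; IC50 (μM) determined and reported as mean ± spread.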

L929 [1] = experiment: Cytotoxicity against mouse L929 cells after 5 days by MTT assay; assay type: cell-based; details: L929, 120 h
Outline: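 MTT viability assay run on mouse fibroblast cells; result expressed as IC50 (μM).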

Mycolicibacterium phlei [2] = experiment: Antibacterial activity against Mycobacterium phlei assessed as zone of inhibition at 20 ug/disk after 24 hrs by agar diffusion assay; assay type: functional; details: read-out: DIZ
Outline: (§1)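 Paper discs loaded at 20 μg/disk were placed on agar seeded with each bacterium (Mycobacterium phlei, Staphylococcus aureus or Escherichia coli). Read-out was the diameter of the inhibition zone, recorded in mm.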

Staphylococcus aureus [3] = experiment: Antibacterial activity against Staphylococcus aureus assessed as zone of inhibition at 20 ug/disk after 24 hrs by agar diffusion assay; assay type: functional; details: read-out: DIZ; outline: as §1
Escherichia coli [4] = experiment: Antibacterial activity against Escherichia coli assessed as zone of inhibition at 20 ug/disk after 24 hrs by agar diffusion assay; assay type: functional; details: read-out: DIZ; outline: as §1
[5] = Inhibition of bovine Chymotrypsin; parameters: species or system Bos taurus
[6] = Inhibition of bovine trypsin; parameters: species or system Bos taurus
Prothrombin = Prothrombin (Homo sapiens, UniProt P00734); experiment: Inhibition of human thrombin
Papain = biological target: T2, Papain (Carica papaya, UniProt P00784); experiment: Inhibition of Carica papaya papain
T2 sequence (P00784 whole entry): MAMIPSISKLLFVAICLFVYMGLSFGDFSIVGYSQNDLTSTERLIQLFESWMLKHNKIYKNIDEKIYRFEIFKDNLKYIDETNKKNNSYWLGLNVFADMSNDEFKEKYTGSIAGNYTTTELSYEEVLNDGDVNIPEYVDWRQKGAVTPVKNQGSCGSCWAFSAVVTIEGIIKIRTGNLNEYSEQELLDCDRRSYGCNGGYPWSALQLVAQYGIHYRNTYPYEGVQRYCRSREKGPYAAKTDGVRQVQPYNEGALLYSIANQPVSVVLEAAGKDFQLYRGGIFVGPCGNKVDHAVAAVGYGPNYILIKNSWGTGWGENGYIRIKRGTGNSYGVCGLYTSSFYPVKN

[7] = Inhibition of porcine cholesterol esterase; parameters: species or system Sus scrofa
Acetylcholinesterase = Acetylcholinesterase (Electrophorus electricus, UniProt O42275); experiment: Inhibition of electric eel AChE
L929 [8] = experiment: Cytotoxicity against mouse L929 cells at 60 uL after 5 days by MTT assay; assay type: cell-based; details: l929, 120 h
Mycolicibacterium phlei [9] = experiment: Antibacterial activity against Mycobacterium phlei at 20 uL after 24 hrs by agar diffusion assay; assay type: functional, organism-based
Staphylococcus aureus [10] = experiment: Antibacterial activity against Staphylococcus aureus at 20 uL after 24 hrs by agar diffusion assay; assay type: functional, organism-based
Escherichia coli [11] = experiment: Antibacterial activity against Escherichia coli at 20 ug/disk after 24 hrs by agar diffusion assay

Chain of Acetylcholinesterase (O42275 whole entry): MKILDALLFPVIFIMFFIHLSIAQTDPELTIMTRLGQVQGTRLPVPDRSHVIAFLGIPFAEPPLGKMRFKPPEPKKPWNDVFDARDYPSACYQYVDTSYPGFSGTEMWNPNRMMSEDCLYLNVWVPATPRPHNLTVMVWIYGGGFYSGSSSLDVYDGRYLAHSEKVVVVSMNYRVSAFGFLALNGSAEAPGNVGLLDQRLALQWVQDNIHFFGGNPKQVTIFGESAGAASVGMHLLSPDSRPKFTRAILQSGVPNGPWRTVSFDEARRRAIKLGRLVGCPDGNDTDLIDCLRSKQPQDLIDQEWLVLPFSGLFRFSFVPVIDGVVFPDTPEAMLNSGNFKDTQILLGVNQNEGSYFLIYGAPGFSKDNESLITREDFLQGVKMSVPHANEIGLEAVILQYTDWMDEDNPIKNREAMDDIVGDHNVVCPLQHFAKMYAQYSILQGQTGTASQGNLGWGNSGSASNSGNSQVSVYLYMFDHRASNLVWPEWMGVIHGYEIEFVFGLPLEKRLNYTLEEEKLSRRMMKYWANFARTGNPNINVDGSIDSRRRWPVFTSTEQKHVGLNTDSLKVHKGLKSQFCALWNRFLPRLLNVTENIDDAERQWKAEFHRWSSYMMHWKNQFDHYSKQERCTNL

Row | Compound | pIC50 (Neutrophil elastase) | pIC50 (L929 [1]) | zone of inhibition at 20 µg/disc (Mycolicibacterium phlei [2]) | zone of inhibition at 20 µg/disc (Staphylococcus aureus [3]) | zone of inhibition at 20 µg/disc (Escherichia coli [4]) | pIC50 [5] | pIC50 [6] | pIC50 (Prothrombin) | pIC50 (Papain) | pIC50 [7] | pIC50 (Acetylcholinesterase) | Activity (L929 [8]) | Activity (Mycolicibacterium phlei [9]) | Activity (Staphylococcus aureus [10]) | Activity (Escherichia coli [11])
1 | Cc1cc(O)cc2c1C1=C(C(=O)C2=O)C(C)(C)[C@H](C)O1 | < 4.70 | 5.12 | 18 mm | 14 mm | 12 mm | < 4.30 | < 4.30 | < 4.30 | < 4.30 | < 4.30 | < 4.30 |  |  |  | 
2 | Cc1cc(O)c2c3c(c(O)c4c(c13)O[C@@H](C)C4(C)C)NC2=O | 5.03 |  |  |  |  | < 4.30 | < 4.30 | < 4.30 | < 4.30 | < 4.30 | < 4.30 | Non-toxic | inactive | inactive | inactive
3 | C[C@@H]1OC2=C(C(=O)C(=N)c3c(O)c(O)cc(C=O)c32)C1(C)C | 5.52 |  |  |  |  | < 4.30 | < 4.30 | < 4.30 | < 4.30 | < 4.30 | < 4.30 | Non-toxic | inactive | inactive | inactive
